Results reported in ChEMBL document CHEMBL3784931, “Synthesis and evaluation of novel angiotensin II receptor 1 antagonists as anti-hypertension drugs” (Bioorg Med Chem, 2016).
Calls of active or inactive are those of the source. The rule behind the calls is not given here.

Columns and labels:
[1] = Elimination rate constant in Wistar rat liver at 10 mg/kg, po after 0.5 to 72 hrs by HPLC analysis; format: ADME, organism-based
How it was run: (§1)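 Wistar rats were dosed orally and killed by abdominal aorta transection at 0.5, 1, 2, 4, 6, 8, 12, 24, 48 and 72 h. Organs were excised at once, minced and homogenized at 4 °C in normal saline to a 25% (w/v) homogenate. After spinning at 3000 × g, 4 °C, 10 min, supernatants were analysed by HPLC. Values are mean ± SEM, n = 5 per point.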

[2] = Elimination rate constant in Wistar rat brain at 10 mg/kg, po after 0.5 to 72 hrs by HPLC analysis; format: ADME, organism-based; how it was run: as §1
[3] = Cmax in Wistar rat plasma at 10 mg/kg, po after 0.5 to 72 hrs by HPLC analysis; format: ADME, organism-based; parameters: dose 10 mg/kg, route oral
How it was run: (§2)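 Wistar rats got an oral dose. Venous blood (0.5 mL) was taken predose and at 0.5, 1, 2, 4, 6, 8, 12, 24, 48 and 72 h, and plasma was spun 4000 × g, 4 °C, 10 min. Samples with internal standard were acetonitrile-precipitated, filtered and run on C18 reverse-phase HPLC with UV detection. Calibration used weighted regression of peak height ratio.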

[4] = Acute toxicity in ICR mouse assessed as mortality at 6742.38 mg/kg, ig administered daily for 2 weeks measured during compound dosing; format: organism-based; details: in vivo, po
How it was run: (§3)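 ICR mice, sixty in total, half male and half female, 20 ± 2 g. Intragastric dosing at 1200, 1600, 2133.3, 2844.40, 5056.79 or 6742.38 mg/kg. Animals watched daily over two weeks for survival and physiological abnormalities or untoward reactions. Percent mortality recorded per dose group.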

Rattus norvegicus [5] = assay: Antihypertensive activity in spontaneous hypertensive rat model assessed as reduction in mean blood pressure at 10 mg/kg, po administered for 12 hrs; format: functional, organism-based
How it was run: (§4)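 Male SHRs were randomized, n = 6 per group. Compound was suspended in DMSO/oleic acid (1:4) and given by oral gavage; vehicle controls got the same volume of solvent. SBP and DBP were recorded in conscious animals by noninvasive tail-artery manometry. MBP = (SBP − DBP)/3 + DBP. Data are mean ± SEM, with p < 0.05 taken as significant.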

[6] = Tmax in Wistar rat lung at 10 mg/kg, po after 0.5 to 72 hrs by HPLC analysis; format: ADME, organism-based; how it was run: as §1
[7] = Terminal half life in Wistar rat liver at 10 mg/kg, po after 0.5 to 72 hrs by HPLC analysis; format: ADME, organism-based; details: read-out: beta t1/2 (converted); how it was run: as §1
Spleen = assay: AUC (0 to 72 hrs) in Wistar rat spleen at 10 mg/kg, po by HPLC analysis; format: ADME, organism-based; parameters: time < 72 hr, dose 10 mg/kg, route oral; details: in vivo; how it was run: as §1
[8] = Tmax in Wistar rat stomach at 10 mg/kg, po after 0.5 to 72 hrs by HPLC analysis; format: ADME, organism-based; how it was run: as §1
[9] = Tmax in Wistar rat heart at 10 mg/kg, po after 0.5 to 72 hrs by HPLC analysis; format: ADME, organism-based; how it was run: as §1
[10] = Tmax in Wistar rat kidney at 10 mg/kg, po after 0.5 to 72 hrs by HPLC analysis; format: ADME, organism-based; how it was run: as §1
[11] = Acute toxicity in ICR mouse assessed as mortality at 1600 mg/kg, ig administered daily for 2 weeks measured during compound dosing; format: organism-based; details: in vivo, po; how it was run: as §3
[12] = Cmax in Wistar rat heart at 10 mg/kg, po after 0.5 to 72 hrs by HPLC analysis; format: ADME, organism-based; parameters: dose 10 mg/kg, route oral; how it was run: as §1
Liver = assay: AUC (0 to 72 hrs) in Wistar rat liver at 10 mg/kg, po by HPLC analysis; format: ADME, organism-based; parameters: time < 72 hr, dose 10 mg/kg, route oral; details: in vivo; how it was run: as §1
[13] = Terminal half life in Wistar rat heart at 10 mg/kg, po after 0.5 to 72 hrs by HPLC analysis; format: ADME, organism-based; details: read-out: beta t1/2 (converted); how it was run: as §1
[14] = Cmax in Wistar rat liver at 10 mg/kg, po after 0.5 to 72 hrs by HPLC analysis; format: ADME, organism-based; parameters: dose 10 mg/kg, route oral; how it was run: as §1
Mus musculus [15] = assay: Acute toxicity in ICR mouse assessed as mortality at 1200 to 6742.38 mg/kg, ig administered daily for 2 weeks during compound dosing; format: organism-based; details: in vivo, po, 336 h; how it was run: as §3
[16] = Cmax in Wistar rat spleen at 10 mg/kg, po after 0.5 to 72 hrs by HPLC analysis; format: ADME, organism-based; parameters: dose 10 mg/kg, route oral; how it was run: as §1
Mus musculus [17] = assay: Acute toxicity in ICR mouse assessed as aggressiveness at 1200 mg/kg, ig administered daily for 2 weeks measured during compound dosing; format: organism-based; details: in vivo, po, 336 h; how it was run: as §3
[18] = Terminal half life in Wistar rat brain at 10 mg/kg, po after 0.5 to 72 hrs by HPLC analysis; format: ADME, organism-based; details: read-out: beta t1/2 (converted); how it was run: as §1
[19] = Terminal half life in Wistar rat plasma at 10 mg/kg, po after 0.5 to 72 hrs by HPLC analysis; format: ADME, organism-based; details: read-out: beta t1/2 (converted); how it was run: as §2
[20] = Tmax in Wistar rat brain at 10 mg/kg, po after 0.5 to 72 hrs by HPLC analysis; format: ADME, organism-based; how it was run: as §1
[21] = Elimination rate constant in Wistar rat kidney at 10 mg/kg, po after 0.5 to 72 hrs by HPLC analysis; format: ADME, organism-based; how it was run: as §1
[22] = Cmax in Wistar rat brain at 10 mg/kg, po after 0.5 to 72 hrs by HPLC analysis; format: ADME, organism-based; parameters: dose 10 mg/kg, route oral; how it was run: as §1
[23] = Tmax in Wistar rat liver at 10 mg/kg, po after 0.5 to 72 hrs by HPLC analysis; format: ADME, organism-based; how it was run: as §1
Rattus norvegicus [24] = assay: Antihypertensive activity in spontaneous hypertensive rat model assessed as mean blood pressure at 10 mg/kg, po administered for 2 hrs; format: functional; how it was run: as §4
Mus musculus [25] = assay: Acute toxicity in ICR mouse assessed as mobility at 1200 mg/kg, ig administered daily for 2 weeks measured during compound dosing; format: organism-based; details: in vivo, po, 336 h; how it was run: as §3
[26] = Acute toxicity in ICR mouse assessed as mortality at 1200 mg/kg, ig administered daily for 2 weeks measured during compound dosing; format: organism-based; details: in vivo, po; how it was run: as §3
Brain = assay: AUC (0 to 72 hrs) in Wistar rat brain at 10 mg/kg, po by HPLC analysis; format: ADME, organism-based; parameters: dose 10 mg/kg, time < 72 hr, route oral; details: in vivo; how it was run: as §1
Mus musculus [27] = assay: Acute toxicity in ICR mouse assessed as skin changes at 1200 mg/kg, ig administered daily for 2 weeks measured during compound dosing; format: organism-based; details: in vivo, po, 336 h; how it was run: as §3
[28] = AUC (0 to 72 hrs) in Wistar rat plasma at 10 mg/kg, po by HPLC analysis; format: ADME, organism-based; parameters: dose 10 mg/kg, time < 72 hr, route oral; how it was run: as §2

Question: Which k el [1] does the source give for `CCCCc1nc(Cl)c(C(=O)O)n1Cc1ccc(-c2ccccc2-c2noc(=O)[nH]2)cc1` here?
Answer: 1.94e-05 s⁻¹

Question: What about the k el [2] of the same molecule?
Answer: 1.14e-05 s⁻¹

Question: What about the Cmax [3] of the same molecule?
Answer: 10.3 ng/mL

Question: What about the mortality at 336 h [4] of the same molecule?
Answer: 100%

Question: What about the Activity (Rattus norvegicus [5]) of the same molecule?
Answer: Active

Question: And the Tmax [6]?
Answer: 1 h

Question: And the half-life [7]?
Answer: 10.7 h

Question: And the AUC (Spleen)?
Answer: 275.21 ng·h/g

Question: And the Tmax [8]?
Answer: 0.5 h

Question: And the Tmax [9]?
Answer: 0.5 h

Question: And the Tmax [10]?
Answer: 0.5 h

Question: What about the mortality at 336 h [11] of the same molecule?
Answer: 10%

Question: What about the Cmax [12] of the same molecule?
Answer: 8.87 ng/g

Question: What about the AUC (Liver) of the same molecule?
Answer: 260.05 ng·h/g

Question: What about the half-life [13] of the same molecule?
Answer: 9.13 h

Question: What about the Cmax [14] of the same molecule?
Answer: 9.56 ng/g

Question: What about the Activity (Mus musculus [15]) of the same molecule?
Answer: Toxic

Question: And the Cmax [16]?
Answer: 8.84 ng/g

Question: What about the Activity (Mus musculus [17]) of the same molecule?
Answer: Non-toxic

Question: And the half-life [18]?
Answer: 16.9 h

Question: What about the half-life [19] of the same molecule?
Answer: 18.2 h

Question: And the Tmax [20]?
Answer: 2 h

Question: And the k el [21]?
Answer: 1.11e-05 s⁻¹

Question: And the Cmax [22]?
Answer: 5.8 ng/g

Question: What about the Tmax [23] of the same molecule?
Answer: 0.5 h

Question: What about the Activity (Rattus norvegicus [24]) of the same molecule?
Answer: 41 mmHg

Question: And the Activity (Mus musculus [25])?
Answer: Non-toxic

Question: And the mortality at 336 h [26]?
Answer: 0%

Question: What about the AUC (Brain) of the same molecule?
Answer: 123.07 ng·h/g

Question: And the Activity (Mus musculus [27])?
Answer: Non-toxic

Question: And the AUC(0-t) at 72 h [28]?
Answer: 296 ng·h/mL
